ChEMBL document CHEMBL1158400, “Synthesis of 2-styrylchromones as a novel class of antiproliferative agents targeting carcinoma cells” (Eur J Med Chem, 2009)
Activity calls are given as the source filed them. No cut-off for these calls is given here.

How the values were obtained:
[1] = Antiproliferative activity against human BT-483 cells after 12 hrs by MTT assay; assay type: functional, cell-based; conditions: BT-483, 12 h
How it was run: (§1)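 MTT assay. Cells grown as monolayers in DMEM with 10% FBS, 2 mM glutamine and penicillin/streptomycin at 37 °C, 5% CO2. Seeded at 1×10^4 cells/well and held 12 h before serial compound dilutions were added. Final DMSO was under 1% (v/v). MTT (2 mg/ml) was present for the last 1.5 h; the formazan was dissolved in DMSO and read at 570 nm. IC50 interpolated from dose-response curves; mean ± sem of four to six experiments.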

A549 = assay: Antiproliferative activity against human A549 cells after 12 hrs by MTT assay; assay type: functional, cell-based; conditions: A549, 12 h; how it was run: as §1
PC-3 = assay: Antiproliferative activity against human PC3 cells after 12 hrs by MTT assay; assay type: functional, cell-based; conditions: PC-3, 12 h; how it was run: as §1
[2] = Antiproliferative activity against human SKHep cells after 12 hrs by MTT assay; assay type: functional, cell-based; how it was run: as §1
HeLa [3] = assay: Antiproliferative activity against human HeLa cells after 12 hrs by MTT assay; assay type: functional, cell-based; how it was run: as §1
HeLa [4] = assay: Cell cycle arrest in human HeLa cells assessed as accumulation at G1 phase at 20 uM after 24 hrs using propidium iodide staining by FACS analysis; assay type: functional, cell-based
HeLa [5] = assay: Antiproliferative activity against human HeLa cells assessed as DNA fragmentation at 5 uM after 24 hrs using […] DAPI staining by fluorescence microscopy; assay type: functional, cell-based
How it was run: (§2)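 HeLa cells grown on cover glasses were treated 24 h with 5 or 10 μM compound, with untreated and 0.5% DMSO controls. They were fixed in 4% paraformaldehyde, glycine-washed and permeabilized with 2% FBS/0.4% Triton X-100. Nuclei were stained with DAPI (0.1 μg/ml) for 5 min in the dark, and DNA fragmentation was examined by fluorescence microscopy.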

HeLa [6] = assay: Antiproliferative activity against human HeLa cells assessed as morphological changes at 5 uM after 24 hrs using DAPI staining by fluorescence microscopy; assay type: functional, cell-based
How it was run: (§3)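 HeLa cells were exposed 24 h to 5, 10 or 20 μM compound, with untreated and DMSO controls. Morphology (cell rounding, detachment from substratum) was examined.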

HeLa [7] = assay: Antiproliferative activity against human HeLa cells assessed as morphological changes at 10 uM after 24 hrs using DAPI staining by fluorescence microscopy; assay type: functional, cell-based; how it was run: as §3
HeLa [8] = assay: Antiproliferative activity against human HeLa cells assessed as DNA fragmentation at 10 uM after 24 hrs using […] DAPI staining by fluorescence microscopy; assay type: functional, cell-based; how it was run: as §2
HeLa [9] = assay: Cell cycle arrest in human HeLa cells assessed as accumulation at sub-G1 phase after 24 hrs using propidium iodide staining by FACS analysis; assay type: functional, cell-based
How it was run: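 HeLa cells were treated 24 h with compound at 5 or 20 μM, with a 0.5% DMSO control and untreated blank. Cells were harvested, rinsed in PBS and fixed in 80% ethanol at −20 °C. They were stained with propidium iodide and analysed by flow cytometry. The sub-diploid (apoptotic) population is expressed as a percentage of all cells.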

HeLa [10] = assay: Antiproliferative activity against human HeLa cells at 3 uM after 30 hrs by MTT assay; assay type: functional
How it was run: (§4)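 HeLa cells at 10^4 cells/well were given the compound at 1.0, 3.0 or 10 μM, alongside an untreated control and a 0.1% DMSO control. Proliferation was followed by MTT at several time points over a 30 h period.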

HeLa [11] = assay: Antiproliferative activity against human HeLa cells assessed as morphological changes at 20 uM after 24 hrs using DAPI staining by fluorescence microscopy; assay type: functional, cell-based; how it was run: as §3
HeLa [12] = assay: Antiproliferative activity against human HeLa cells at 10 uM after 30 hrs by MTT assay; assay type: functional; how it was run: as §4

Compound	IC50 ([1]; read-out: IC50) [µM]	IC50 ([1]; read-out: pIC50 (converted)) [µM]	IC50 (A549) [µM]	IC50 (PC-3) [µM]	IC50 [2] [µM]	IC50 (HeLa [3]) [µM]	Activity (HeLa [4])	Activity (HeLa [5])	Activity (HeLa [6])	Activity (HeLa [7])	Activity (HeLa [8])	Activity (HeLa [9])	Activity (HeLa [10]) [%]	Activity (HeLa [11])	Activity (HeLa [12]) [%]
COc1cc(OC)c2c(=O)cc(/C=C/c3ccc(OC(F)(F)F)cc3)oc2c1	26.6	26.3	24.2	> 40	12.5	> 40									
COc1ccc2c(=O)cc(/C=C/c3ccc(OC(F)(F)F)cc3)oc2c1	20.1	20	> 40	> 40	> 40	9.9									
COc1cc(/C=C/c2cc(=O)c3c(OC)cc(OC)cc3o2)cc(OC)c1	16.6	16.6	15.6	> 40	23.7	16.7									
COc1cc(OC)c2c(=O)cc(/C=C/c3ccc(F)cc3)oc2c1	19.9	20	18.6	> 40	29.2	14.2									
COc1cc(OC)c2c(=O)cc(/C=C/c3ccc4c(c3)OCO4)oc2c1	29.3	29.5	> 40	> 40	23.7	16.4									
COc1cc(OC)c2c(=O)cc(/C=C/c3ccncc3)oc2c1	25.2	25.1	> 40	> 40	> 40	18.8									
COc1cc(OC)c2c(=O)cc(/C=C/c3ccc(Cl)cc3)oc2c1	26.1	26.3	> 40	> 40	26.9	14.2									
COc1cccc2oc(/C=C/c3ccc(OC(F)(F)F)cc3)cc(=O)c12	18.2	18.2	> 40	> 40	21	9.1									
COc1cc(OC)c2c(=O)cc(/C=C/c3ccc([N+](=O)[O-])cc3)oc2c1	25.5	25.5	19.7	> 40	22	9.6									
COc1ccc(/C=C/c2cc(=O)c3c(OC)cc(OC)cc3o2)cc1	29.6	29.5	> 40	> 40	> 40	17.8									
COc1cc(OC)c2c(=O)cc(/C=C/c3ccc(Br)cc3)oc2c1	> 40	60.3	> 40	> 40	> 40	> 40									
COc1cc(OC)c2c(=O)cc(/C=C/c3ccc(C(F)(F)F)cc3)oc2c1	> 40	60.3	> 40	> 40	20.6	19	Active								
COc1cc(OC)c2c(=O)cc(/C=C/c3ccc(OCC4CC4)cc3)oc2c1	16.6	16.6	20.9	> 40	22.1	10.9									
COc1ccc2oc(/C=C/c3ccc(OC(F)(F)F)cc3)cc(=O)c2c1	> 40		> 40	> 40	> 40	9									
COc1ccc2c(=O)cc(/C=C/c3ccc(OC(F)(F)F)cc3)oc2c1OC	30.9	30.9	> 40	> 40	12.4	4.9		inactive	Active	Active	Active	Dose-dependent effect	15	Active	60
COc1cc(OC)c2c(=O)cc(/C=C/c3ccccc3)oc2c1	> 40		21.5	> 40	26	10.1	Active								
